Bmax and Ki data for four molecules are collected here from ChEMBL document CHEMBL1128480 (J Med Chem, 1995).

Assay [1] is filed under the species Rattus norvegicus. In words: Effect on [3H]sradipine binding to rat heart. The essentials:
(§1)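 Sprague Dawley rat ventricle microsomes were prepared in 50 mM Tris with PMSF (pH 7.4), with a final 100 000g spin. Membranes (0.3 mg protein/mL) were preincubated 5 min with compound (10⁻⁶–10⁻¹¹ M), then given 0.2 nM [³H]-(+)-methylisradipine with 0.5 mM CaCl₂ for 60 min at room temperature. Filter-bound label was counted. Nonspecific binding was taken from 1 μM isradipine. Experiments were repeated 2–3 times in triplicate, with LIGAND analysis.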

A short description of assay [2]: Concentration displacing [3H]sradipine binding to rat heart. Put shortly:
as §1

Assay [3] is described as follows: Concentration displacing [3H]-sradipine binding to rat brain. It is filed as tissue-based. The essentials: (§2)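 Whole Sprague Dawley rat brain was homogenized in 25 mM HEPES/NaOH with 0.32 M sucrose and 0.1 mM PMSF (pH 7.4), and pellets were collected by centrifugation. Microsomes (0.3 mg protein/mL) received compound (10⁻⁶–10⁻¹¹ M) for a 5-min preincubation. Then 0.2 nM [³H]-(+)-methylisradipine was added with 0.5 mM CaCl₂, for 60 min at room temperature, followed by filtration and scintillation counting. Nonspecific binding was defined with 1 μM isradipine. Runs were 2–3 times in triplicate, fitted with LIGAND.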

For assay [4], the species on record is Rattus norvegicus. In words: Effect on [3H]sradipine binding to rat brain. It counts as tissue-based. The essentials:
as §2

The species entered for assay [5] is Cavia porcellus. Briefly: Effect on [3H]sradipine binding to guinea pig ileum. The essentials:
(§3)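 Guinea pig ileal longitudinal-muscle microsomes were prepared in 50 mM Tris with PMSF (pH 7.0) and spun down at 45 000g. Membranes (0.3 mg protein/mL) were preincubated 5 min with compound (10⁻⁶–10⁻¹¹ M), then incubated 60 min at room temperature with 0.2 nM [³H]-(+)-methylisradipine and 0.5 mM CaCl₂. Samples were filtered and counted. Nonspecific binding was set with 1 μM isradipine. Runs were 2–3 times in triplicate, analysed with LIGAND.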

The species named for assay [6] is Cavia porcellus. In words: Concentration displacing [3H]-sradipine binding to guinea pig ileum. Put shortly: as §3
The species entered for assay [7] is Rattus norvegicus. In words: Effect on [3H]sradipine binding to rat brain. It is filed as tissue-based. The essentials:
as §2

The nature of assay [8]: Concentration displacing [3H]sradipine binding to rat brain. It counts as tissue-based. Put shortly: as §2
Assay [9] can be described thus: Concentration inhibiting [3H]sradipine binding to rat brain. It counts as tissue-based. Put shortly:
as §2

For orientation: Ki means the equilibrium dissociation constant of an inhibitor or competing ligand from its target. A low value points to tighter binding.

For `CO/C(O)=C1\C(C)=NC(C)=C(C(=O)OC[C@H]2CCCO2)[C@@H]1c1ccccc1[N+](=O)[O-]`, the Bmax in the assay listed under Rattus norvegicus [1] was found to be 81.4 fmol/mg; in the assay listed under Rattus norvegicus [4], 79.1 fmol/mg; in the assay filed under Cavia porcellus [5], 250 fmol/mg. Besides, the Ki in [2] was determined as 5.95 nM; in [3] it was 17.7 nM; in the assay listed under Cavia porcellus [6], 11.1 nM.
In the case of `CO/C(O)=C1\C(C)=NC(C)=C(C(=O)OC[C@@H]2CCCO2)[C@H]1c1ccccc1[N+](=O)[O-]`, the Bmax in the assay filed under Rattus norvegicus [1] came out at 74.9 fmol/mg; in the assay filed under Rattus norvegicus [7] it was 74.9 fmol/mg; in the assay filed under Cavia porcellus [5] it was 299 fmol/mg. The Ki was determined as 0.6 nM in assay [2], 0.58 nM in assay [8] and 0.96 nM in the assay listed under Cavia porcellus [6].
Turning to `COC(=O)C1=C(C)NC(C)=C(C(=O)OC[C@@H]2CCCO2)[C@@H]1c1ccccc1[N+](=O)[O-]` (stereo in doubt), the Bmax in the assay filed under Rattus norvegicus [1] came out at 65.3 fmol/mg; in the assay filed under Rattus norvegicus [4], 77.2 fmol/mg; in the assay filed under Cavia porcellus [5] it was 261 fmol/mg. The Ki in assay [2] was 13 nM; in assay [9], 18.1 nM; in the assay filed under Cavia porcellus [6], 24.8 nM.
On to `COC(=O)C1=C(C)NC(C)=C(C(=O)OC[C@H]2CCCO2)[C@H]1c1ccccc1[N+](=O)[O-]` (stereo in doubt), for which the Bmax in the assay filed under Rattus norvegicus [1] stood at 84.7 fM/mg; in the assay filed under Rattus norvegicus [7] it was 79.7 fmol/mg; in the assay filed under Cavia porcellus [5] it was 269 fmol/mg. Besides, the Ki in assay [2] was 1 nM; in assay [3], 0.67 nM; in the assay filed under Cavia porcellus [6], 2.04 nM.
